Data set [1] is described as follows: folding enthalpy; higher = less favourable; fluorescence melt of hairpins on a sequencing array, two-state fit. The settings on record: sodium 0.088 M. The gist of the method:
(§1)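 With Cy3 and quencher oligos annealed, library hairpins on a sequenced MiSeq flow cell were imaged for Cy3 fluorescence in 50 mM Na-HEPES pH 8.0, 25 mM NaCl, in 2.5 °C steps up to 60 °C. Melting temperature and folding enthalpy were derived from bootstrapped two-state fits of signals normalised to pre-quench Cy3 and to control constructs. Four replicates were combined by inverse variance, with fitted temperatures raised by 9.35 °C to match UV melts.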

Data set [2] is described as follows: melting temperature; fluorescence melt of hairpins on a sequencing array, two-state fit, raised by 9.35 °C to match UV melts. The settings on record: sodium 0.088 M. The gist of the method:
as §1

These results are taken from the array DNA melting data of Ke et al. (doi:10.1101/2024.01.08.574731).

Turning to GATCTGCTACCAGATC ((((((....)))))), the folding enthalpy in data set [1] was -37.4 kcal/mol. Further, in data set [2], the Tm was 48.8 °C.

In the case of GATCTGCTCCCAGATC ((((((....)))))), the folding enthalpy in data set [1] is -37.1 kcal/mol. The Tm in data set [2] was 47.9 °C.

Regarding GATCTGCTTTCAGATC ((((((....)))))), the folding enthalpy in data set [1] was -40.1 kcal/mol. The Tm in data set [2] was 49.1 °C.

As for GATCTGGAGACAGATC ((((((....)))))), the folding enthalpy in data set [1] was -33.9 kcal/mol. In addition, the Tm in data set [2] came out at 52 °C.

Turning to GATCTGGAGTCAGATC ((((((....)))))), in data set [1], the folding enthalpy was -48.3 kcal/mol. The Tm in data set [2] was found to be 48.1 °C.

Turning to GATCTGGATACAGATC ((((((....)))))), the folding enthalpy in data set [1] was -34 kcal/mol. Moreover, the Tm in data set [2] was 56.7 °C.

Consider GATCTGGCAACAGATC ((((((....)))))), for which, in data set [1], the folding enthalpy is -35 kcal/mol. Moreover, the Tm in data set [2] turned out to be 57.6 °C.

In the case of GATCTGGCGGCAGATC ((((((....)))))), the folding enthalpy in data set [1] is -53.2 kcal/mol. In addition, the Tm in data set [2] came to 53.3 °C.

In the case of GATCTGGCTACAGATC ((((((....)))))), the folding enthalpy in data set [1] was -42 kcal/mol. The Tm in data set [2] was 59.4 °C.

As for GATCTGGGACAGATC ((((((...)))))), the folding enthalpy in data set [1] is -35.5 kcal/mol. Also, the Tm in data set [2] stood at 58.1 °C.

In the case of GATCTGGGCACAGATC ((((((....)))))), in data set [1], the folding enthalpy was -40 kcal/mol. In addition, in data set [2], the Tm is 59.3 °C.

GATCTGGGGTCAGATC ((((((....)))))): the folding enthalpy in data set [1] was -34.5 kcal/mol. Besides, the Tm in data set [2] stood at 48.7 °C.

As to GATCTGGGTTCAGATC ((((((....)))))), the folding enthalpy in data set [1] was -43.3 kcal/mol. Further, the Tm in data set [2] is 49.4 °C.

On to GATCTGGTATCAGATC ((((((....)))))), for which the folding enthalpy in data set [1] is -41.8 kcal/mol. Besides, in data set [2], the Tm is 55.5 °C.

Regarding GATCTGGTGTCAGATC ((((((....)))))), the folding enthalpy in data set [1] is -35.2 kcal/mol. Also, the Tm in data set [2] was found to be 49.8 °C.

Turning to GATCTGTAAACAGATC ((((((....)))))), the folding enthalpy in data set [1] is -39.5 kcal/mol. Also, the Tm in data set [2] was found to be 50.3 °C.

Take GATCTGTAACCAGATC ((((((....)))))): the folding enthalpy in data set [1] was -29.3 kcal/mol. Further, in data set [2], the Tm stood at 46.8 °C.

On to GATCTGTACCAGATC ((((((...)))))), for which the folding enthalpy in data set [1] is -31.9 kcal/mol. Further, the Tm in data set [2] came out at 49.3 °C.

Turning to GATCTGTACGCAGATC ((((((....)))))), the folding enthalpy in data set [1] was -44.9 kcal/mol. Moreover, the Tm in data set [2] turned out to be 54.4 °C.

Turning to GATCTGTAGACAGATC ((((((....)))))), in data set [1], the folding enthalpy is -35.5 kcal/mol. Also, in data set [2], the Tm stood at 50.8 °C.

With GATCTGTCAACAGATC ((((((....)))))), in data set [1], the folding enthalpy was -39.1 kcal/mol. In data set [2], the Tm came out at 51.6 °C.

On to GATCTGTCGACAGATC ((((((....)))))), for which the folding enthalpy in data set [1] is -49.6 kcal/mol. Moreover, the Tm in data set [2] came to 55.1 °C.

On to GATCTGTCGCAGATC ((((((...)))))), for which the folding enthalpy in data set [1] is -24.5 kcal/mol. For the same sequence, the Tm in data set [2] amounted to 48.5 °C.

For the sequence GATCTGTGCACAGATC ((((((....)))))), the folding enthalpy in data set [1] was -48.9 kcal/mol. The Tm in data set [2] came out at 57.9 °C.

Take GATCTGTGCCCAGATC ((((((....)))))): the folding enthalpy in data set [1] is -30.6 kcal/mol. Also, in data set [2], the Tm was 49 °C.

As for GATCTGTGGTCAGATC ((((((....)))))), in data set [1], the folding enthalpy was -38.7 kcal/mol. Besides, the Tm in data set [2] came out at 49.6 °C.

Turning to GATCTGTGTACAGATC ((((((....)))))), the folding enthalpy in data set [1] is -47.9 kcal/mol. For the same sequence, the Tm in data set [2] was 56 °C.

GATCTGTGTCCAGATC ((((((....)))))): the folding enthalpy in data set [1] was -31.8 kcal/mol. Further, in data set [2], the Tm came to 49.2 °C.

With GATCTGTTAACAGATC ((((((....)))))), in data set [1], the folding enthalpy is -39.8 kcal/mol. Besides, the Tm in data set [2] amounted to 54.7 °C.

In the case of GATCTGTTACAGATC ((((((...)))))), the folding enthalpy in data set [1] is -36.3 kcal/mol. In addition, the Tm in data set [2] was 50.5 °C.

GATCTGTTCCAGATC ((((((...)))))): the folding enthalpy in data set [1] was -30.4 kcal/mol. The Tm in data set [2] worked out at 50.7 °C.

As to GATCTGTTTCAGATC ((((((...)))))), in data set [1], the folding enthalpy is -34.5 kcal/mol. In addition, the Tm in data set [2] is 50.5 °C.

On to GATCTGTTTCCAGATC ((((((....)))))), for which the folding enthalpy in data set [1] was -34.9 kcal/mol. Further, the Tm in data set [2] turned out to be 49.3 °C.

As to GATCTTAAGCAAGATC ((((((....)))))), in data set [1], the folding enthalpy is -31.3 kcal/mol. Besides, the Tm in data set [2] was determined as 40.1 °C.

For GATCTTAATCAAGATC ((((((....)))))), the folding enthalpy in data set [1] was -26.5 kcal/mol. Besides, the Tm in data set [2] was determined as 38.6 °C.

Turning to GATCTTACCCAAGATC ((((((....)))))), the folding enthalpy in data set [1] was -26.2 kcal/mol. Further, the Tm in data set [2] was determined as 42.1 °C.

As for GATCTTACCGAAGATC ((((((....)))))), the folding enthalpy in data set [1] is -33 kcal/mol. In addition, the Tm in data set [2] was determined as 42.9 °C.

Consider GATCTTAGAAAAGATC ((((((....)))))), for which the folding enthalpy in data set [1] is -21.6 kcal/mol. Further, the Tm in data set [2] was 36.4 °C.

For the sequence GATCTTAGGCAAGATC ((((((....)))))), in data set [1], the folding enthalpy was -27.9 kcal/mol. In addition, in data set [2], the Tm is 42.8 °C.

Consider GATCTTAGTAAAGATC ((((((....)))))), for which, in data set [1], the folding enthalpy is -30.3 kcal/mol. For the same sequence, in data set [2], the Tm amounted to 43.1 °C.

As to GATCTTATCCAAGATC ((((((....)))))), the folding enthalpy in data set [1] is -31.6 kcal/mol. Also, the Tm in data set [2] turned out to be 42.6 °C.

Regarding GATCTTATCGAAGATC ((((((....)))))), the folding enthalpy in data set [1] is -20.8 kcal/mol. Besides, the Tm in data set [2] was determined as 38.7 °C.

Consider GATCTTATTCAAGATC ((((((....)))))), for which, in data set [1], the folding enthalpy was -31.7 kcal/mol. For the same sequence, in data set [2], the Tm is 43.5 °C.

For the sequence GATCTTCAATAAGATC ((((((....)))))), the folding enthalpy in data set [1] is -30.6 kcal/mol. Also, in data set [2], the Tm amounted to 39.8 °C.

Take GATCTTCAGAAGATC ((((((...)))))): the folding enthalpy in data set [1] was -35.9 kcal/mol. Moreover, the Tm in data set [2] was determined as 40.3 °C.

As for GATCTTCATCAAGATC ((((((....)))))), the folding enthalpy in data set [1] was -29.9 kcal/mol. For the same sequence, the Tm in data set [2] stood at 40.3 °C.

Turning to GATCTTCCAGAAGATC ((((((....)))))), in data set [1], the folding enthalpy was -33.7 kcal/mol. Moreover, the Tm in data set [2] was 46 °C.

As for GATCTTCCCTAAGATC ((((((....)))))), the folding enthalpy in data set [1] was -31.1 kcal/mol. Further, the Tm in data set [2] stood at 43.3 °C.

On to GATCTTCGCGAAGATC ((((((....)))))), for which the folding enthalpy in data set [1] is -59 kcal/mol. In addition, the Tm in data set [2] is 55.3 °C.

Regarding GATCTTCGGAAAGATC ((((((....)))))), the folding enthalpy in data set [1] was -29.1 kcal/mol. In addition, the Tm in data set [2] stood at 38.9 °C.

As to GATCTTCGGCAAGATC ((((((....)))))), the folding enthalpy in data set [1] is -28.3 kcal/mol. In addition, the Tm in data set [2] stood at 37.8 °C.

As for GATCTTCGTAAGATC ((((((...)))))), in data set [1], the folding enthalpy is -30.9 kcal/mol. In addition, in data set [2], the Tm stood at 45.2 °C.

In the case of GATCTTCGTCAAGATC ((((((....)))))), the folding enthalpy in data set [1] is -33.5 kcal/mol. In addition, the Tm in data set [2] was 40.7 °C.

As to GATCTTCGTGAAGATC ((((((....)))))), the folding enthalpy in data set [1] is -41 kcal/mol. Also, in data set [2], the Tm was determined as 53.3 °C.

As for GATCTTCTAAAGATC ((((((...)))))), the folding enthalpy in data set [1] was -30.9 kcal/mol. The Tm in data set [2] amounted to 42.9 °C.

As to GATCTTCTGAAGATC ((((((...)))))), the folding enthalpy in data set [1] is -37 kcal/mol. In data set [2], the Tm was found to be 43.6 °C.

As to GATCTTGAAAAGATC ((((((...)))))), the folding enthalpy in data set [1] was -33.5 kcal/mol. The Tm in data set [2] was 54.8 °C.
